Data reported in PMC9055920 (RSC Advances, 2020).
Where two headings read alike, the source gives them in different places.

Key:
α-glucosidase [1] = details: cited from earlier work
α-glucosidase [2] = molecular target: T1, α-glucosidase (Saccharomyces cerevisiae, UniProt P53341); test: Kinetic analysis of inhibitory type; format: biochemical; details: Lineweaver–Burk plots
[3] = molecular target: Saccharomyces cerevisiae α-glucosidase (Saccharomyces cerevisiae, UniProt P53341); test: α-Glucosidase enzyme activity; format: biochemical; details: at the concentration of 125 μmol L^−1
α-glucosidase [4] = molecular target: T1, α-glucosidase; test: Fluorescence quenching and thermodynamic analysis; format: binding; details: for ΔH° enthalpy change / ΔS° entropy change: van't Hoff plot over 298, 304, 310 K
α-glucosidase [5] = molecular target: T1, α-glucosidase; test: CD spectroscopy of secondary structure
Outline: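 Far-UV CD spectra (190–250 nm) were recorded for S. cerevisiae α-glucosidase held at 2 μmol L−1, with test flavonol added at flavonol:enzyme molar ratios of 0:1, 40:1 and 80:1. Each spectrum was averaged over three scans under constant nitrogen flush, and the buffer signal was subtracted. Experiments were done in triplicate.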

α-glucosidase [6] = molecular target: T1, α-glucosidase; test: Reversibility, plots of v vs. [α-glucosidase]; format: biochemical; details: myricetin 0–6.25 × 10^−5 mol L^−1, c(pNPG) = 3.13 × 10^−4 mol L^−1
[7] = clinically used antidiabetic drugs
[8] = natural α-glucosidase inhibitors
[9] = molar ratio of myricetin to α-glucosidase 40 : 1
[10] = molar ratio of myricetin to α-glucosidase 80 : 1

T1 sequence (P53341 whole entry): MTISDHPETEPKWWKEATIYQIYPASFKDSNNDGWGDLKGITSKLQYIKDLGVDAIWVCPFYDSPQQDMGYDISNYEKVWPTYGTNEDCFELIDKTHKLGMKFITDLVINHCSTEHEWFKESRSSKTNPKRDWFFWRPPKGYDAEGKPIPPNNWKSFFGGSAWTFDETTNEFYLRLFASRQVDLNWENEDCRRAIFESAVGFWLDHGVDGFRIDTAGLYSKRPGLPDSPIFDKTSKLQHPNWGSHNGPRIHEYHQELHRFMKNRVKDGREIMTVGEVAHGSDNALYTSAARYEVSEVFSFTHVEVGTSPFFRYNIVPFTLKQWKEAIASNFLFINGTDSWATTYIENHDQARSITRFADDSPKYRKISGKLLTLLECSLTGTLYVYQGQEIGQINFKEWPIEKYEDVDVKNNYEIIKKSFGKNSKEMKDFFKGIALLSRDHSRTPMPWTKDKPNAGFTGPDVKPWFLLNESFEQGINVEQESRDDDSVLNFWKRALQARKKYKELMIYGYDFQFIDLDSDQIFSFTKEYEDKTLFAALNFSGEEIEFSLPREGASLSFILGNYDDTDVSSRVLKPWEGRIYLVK
Chain of Saccharomyces cerevisiae α-glucosidase (P53341 whole entry): as above

Row | Compound | type of α-glucosidase inhibition (reported) (α-glucosidase [1]; [7]) | Inhibitory type (α-glucosidase [2]) | type of α-glucosidase inhibition (reported) (α-glucosidase [1]; [8]) | Ksv, Stern–Volmer quenching constant (α-glucosidase [4]; 298 K) | n, number of binding sites per protein molecule (α-glucosidase [4]; 298 K) | ΔG° free energy change (α-glucosidase [4]; 298 K) [kcal/mol] | Ksv, Stern–Volmer quenching constant (α-glucosidase [4]; 304 K) | n, number of binding sites per protein molecule (α-glucosidase [4]; 304 K) | ΔG° free energy change (α-glucosidase [4]; 304 K) [kcal/mol] | n, number of binding sites per protein molecule (α-glucosidase [4]; 310 K) | ΔG° free energy change (α-glucosidase [4]; 310 K) [kcal/mol] | ΔH° enthalpy change (α-glucosidase [4]) [kcal/mol] | ΔS° entropy change (α-glucosidase [4]) [J mol^−1K^−1] | further results
1 | C[C@H]1O[C@H](O[C@H]2[C@H](O)[C@@H](O)[C@@H](O[C@H]3[C@H](O)[C@@H](O)C(O)O[C@@H]3CO)O[C@@H]2CO)[C@H](O)[C@@H](O)[C@@H]1N[C@H]1C=C(CO)[C@@H](O)[C@H](O)[C@H]1O (stereo partly drawn) [acarbose, reference compound] | competitive inhibitors | Competitive | – | – | – | – | – | – | – | – | – | – | – | –
2 | O=c1c(O)c(-c2ccccc2)oc2cc(O)cc(O)c12 [galangin] | – | – | mixed-type | – | – | – | – | – | – | – | – | – | – | –
3 | O=c1c(-c2ccc(O)cc2)coc2cc(O)cc(O)c12 [genistein] | – | – | mixed-type | – | – | – | – | – | – | – | – | – | – | –
4 | O=c1c(O)c(-c2ccc(O)cc2)oc2cc(O)cc(O)c12 [kaempferol] | – | Mixed-type | – | 9.91 ± 0.08 ×10^4 L mol^−1 | 0.87 ± 0.01 | -6.938 ± 0.0072 | 8.81 ± 0.05 ×10^4 L mol^−1 | 0.93 ± 0.01 | -7.032 ± 0.0024 | 0.98 ± 0.01 | -7.122 ± 0.0048 | -2.32 ± 0.237 | 64.84 ± 3.25 | inhibition of the activity of α-glucosidase [3]: approximately 60%; Ksv, Stern–Volmer quenching constant (α-glucosidase [4]; 310 K): 8.04 ± 0.02 ×10^4 L mol^−1
5 | O=c1cc(-c2ccc(O)c(O)c2)oc2cc(O)cc(O)c12 [luteolin] | – | – | mixed-type | – | – | – | – | – | – | – | – | – | – | –
6 | OCCN1C[C@H](O)[C@@H](O)[C@H](O)[C@H]1CO [miglitol] | competitive inhibitors | – | – | – | – | – | – | – | – | – | – | – | – | –
7 | O=c1c(O)c(-c2ccc(O)cc2O)oc2cc(O)cc(O)c12 [morin] | – | – | mixed-type | – | – | – | – | – | – | – | – | – | – | –
8 | O=c1c(O)c(-c2cc(O)c(O)c(O)c2)oc2cc(O)cc(O)c12 [myricetin] | – | Mixed-type | – | 14.26 ± 0.03 ×10^4 L mol^−1 | 0.99 ± 0.01 | -7.012 ± 0.012 | 13.81 ± 0.04 ×10^4 L mol^−1 | 1.04 ± 0.01 | -7.075 ± 0.0096 | 1.06 ± 0.01 | -7.139 ± 0.0096 | -3.862 ± 0.136 | 44.22 ± 1.17 | random coil percentage of α-glucosidase (α-glucosidase [5]; [9]): 28.0%; α-helix content of α-glucosidase (α-glucosidase [5]; [9]): 17.6%; β-sheet proportion of α-glucosidase (α-glucosidase [5]; [9]): 45.7%; β-turn content of α-glucosidase (α-glucosidase [5]; [9]): 8.7%; random coil percentage of α-glucosidase (α-glucosidase [5]; [10]): 28.2%; α-helix content of α-glucosidase (α-glucosidase [5]; [10]): 15.5%; β-sheet proportion of α-glucosidase (α-glucosidase [5]; [10]): 49.9%; β-turn content of α-glucosidase (α-glucosidase [5]; [10]): 6.4%; reversibility of inhibition (α-glucosidase [6]): reversible inhibitor; Ksv, Stern–Volmer quenching constant (α-glucosidase [4]; 310 K): 13.05 ± 0.03 ×10^4 L mol^−1
9 | O=c1c(O)c(-c2ccc(O)c(O)c2)oc2cc(O)cc(O)c12 [quercetin] | – | Mixed-type | – | 11.42 ± 0.06 ×10^4 L mol^−1 | 0.97 ± 0.01 | -6.948 ± 0.0072 | 11.20 ± 0.06 ×10^4 L mol^−1 | 0.99 ± 0.01 | -7.027 ± 0.0072 | 1.01 ± 0.01 | -7.108 ± 0.0096 | -2.923 ± 0.234 | 56.51 ± 3.27 | inhibition of the activity of α-glucosidase [3]: approximately 75%
10 | OCC(CO)N[C@H]1C[C@](O)(CO)[C@@H](O)[C@H](O)[C@H]1O [voglibose] | competitive inhibitors | – | – | – | – | – | – | – | – | – | – | – | – | –
